Assay results from ChEMBL document CHEMBL4038304, “Chiral Indolylarylsulfone Non-Nucleoside Reverse Transcriptase Inhibitors as New Potent and Broad Spectrum Anti-HIV-1 Agents” (J Med Chem, 2017).

Key:
[1] = system: Human immunodeficiency virus 1; test: Ratio of EC50 for HIV-1 harboring reverse transcriptase Y181C mutant infected in human MT4 cells to EC50 for HIV1 NL4-3 infected in human MT4 cells; assay type: functional
Outline: (§1)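 Fold change calculated as EC50 against the stated resistant mutant HIV-1 strain divided by EC50 against wild-type NL4-3. Both EC50s come from MTT read-out of virus-induced death in MT-4 cells, mean of two to three independent experiments each in triplicate.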

[2] = system: Human immunodeficiency virus 1; test: Ratio of EC50 for HIV-1 harboring reverse transcriptase K103N mutant infected in human MT4 cells to EC50 for HIV1 NL4-3 infected in human MT4 cells; assay type: functional; outline: as §1
[3] = system: Human immunodeficiency virus 1; test: Antiviral activity against HIV1 harboring reverse transcriptase Y181C mutant infected in human […] cells assessed as protection against virus-induced cytopathic effect measured on day 5 post infection by MTT assay; assay type: functional, cell-based; settings: Human immunodeficiency virus 1, 120 h
[4] = Cytotoxicity against human MT4 cells assessed as cell viability by MTT assay; assay type: cell-based
Outline: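 Uninfected MT-4 cells scored for viability by MTT. […] Values are means of two to three independent experiments, each run in triplicate.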

[5] = system: Human immunodeficiency virus 1; test: Antiviral activity against HIV1 NL4-3 infected in human […] cells assessed as protection against virus-induced cytopathic effect measured on day 5 post infection by MTT assay; assay type: functional, cell-based; settings: Human immunodeficiency virus 1, NL4-3, 120 h
Outline: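 Values are means of two to three independent experiments, each run in triplicate. The lowest detectable concentration is reported where activity fell below the assay limit.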

[6] = molecular target: Human immunodeficiency virus type 1 reverse transcriptase (Human immunodeficiency virus 1, UniProt Q72547, K103N); test: Inhibition of HIV1 reverse transcriptase p66 K103N mutant associated RNA dependent DNA polymerase activity expressed in Escherichia coli assessed as reduction in [3H]dTTP incorporation using poly(rA)/oligo(dT) as template/primer by scintillation counting analysis
[7] = system: Human immunodeficiency virus 1; test: Antiviral activity against HIV1 harboring reverse transcriptase K103N mutant infected in human […] cells assessed as protection against virus-induced cytopathic effect measured on day 5 post infection by MTT assay; assay type: functional, cell-based; settings: Human immunodeficiency virus 1, 120 h
[8] = Selectivity index, ratio of CC50 for human MT4 cells to EC50 for HIV1 NL4-3 infected in human MT4 cells; assay type: toxicity, cell-based; settings: read-out: Ratio CC50/EC50
Outline: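 SI computed as CC50/EC50, using the MTT-based CC50 in uninfected MT-4 cells and the MTT-based EC50 against HIV-1 NL4-3-induced cell death in MT-4 cells. Experiments were run in triplicate, two to three times.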

[9] = system: Human immunodeficiency virus 1; test: Antiviral activity against HIV1 harboring reverse transcriptase K103N /[…] double mutant infected in human […] cells assessed as protection against virus-induced cytopathic effect measured on day 5 post infection by MTT assay; assay type: functional, cell-based; settings: Human immunodeficiency virus 1, 120 h
[10] = system: Human immunodeficiency virus 1; test: Ratio of EC50 for HIV-1 harboring reverse transcriptase K103N/[…] double mutant infected in human MT4 cells to EC50 for HIV1 NL4-3 infected in human MT4 cells; assay type: functional; outline: as §1
[11] = molecular target: Human immunodeficiency virus type 1 reverse transcriptase (Human immunodeficiency virus 1, UniProt Q72547); test: Inhibition of HIV1 NL4-3 reverse transcriptase His-tagged p66/p51 associated RNA dependent DNA polymerase activity expressed in Escherichia coli assessed as reduction in [3H]dTTP incorporation using poly(rA)/oligo(dT) as template/primer by scintillation counting analysis
[12] = molecular target: Human immunodeficiency virus type 1 reverse transcriptase (Human immunodeficiency virus 1, UniProt Q72547, Y181I); test: Inhibition of HIV1 reverse transcriptase p66 Y181I mutant associated RNA dependent DNA polymerase activity expressed in Escherichia coli assessed as reduction in [3H]dTTP incorporation using poly(rA)/oligo(dT) as template/primer by scintillation counting analysis
[13] = Inhibition of HIV1 reverse transcriptase p66 K103N/[…] double mutant associated RNA dependent DNA polymerase activity expressed in Escherichia coli assessed as reduction in [3H]dTTP incorporation using poly(rA)/oligo(dT) as template/primer by scintillation counting analysis; parameters: species or system Human immunodeficiency virus 1
[14] = system: Human immunodeficiency virus 1; test: Ratio of EC50 for HIV-1 harboring reverse transcriptase Y188L mutant infected in human MT4 cells to EC50 for HIV1 NL4-3 infected in human MT4 cells; assay type: functional; outline: as §1
[15] = system: Human immunodeficiency virus 1; test: Antiviral activity against HIV1 harboring reverse transcriptase Y188L mutant infected in human […] cells assessed as protection against virus-induced cytopathic effect measured on day 5 post infection by MTT assay; assay type: functional, cell-based; settings: Human immunodeficiency virus 1, 120 h

SMILES	Ratio EC50 [1]	Ratio EC50 [2]	EC50 [3] [nM]	CC50 [4] [nM]	EC50 [5] [nM]	IC50 [6] [nM]	EC50 [7] [nM]	selectivity ratio [8]	EC50 [9] [nM]	Ratio EC50 [10]	IC50 [11] [nM]	IC50 [12] [nM]	IC50 [13] [nM]	Ratio EC50 [14]	EC50 [15] [nM]
Cc1cc(C)cc(S(=O)(=O)c2c(C(=O)Nc3ccnc(C#N)c3)[nH]c3ccc(Cl)cc23)c1	92	1	65	6840	0.7	72	0.7	> 9770	> 6840	>9771	23	306	514		
Cc1cc(C)cc(S(=O)(=O)c2c(C(=O)NCC(=O)NCc3ccncn3)[nH]c3ccc(Cl)cc23)c1	1	33	0.6	> 48800	0.6	548	19.6	> 81400	2300	>3842	202	529	835	>743	449
Cc1cc(C)cc(S(=O)(=O)c2c(C(=O)N[C@H](C)C(=O)NCc3ccco3)[nH]c3ccc(Cl)cc23)c1			933		0.6	70	311		> 30200		145	276	233		> 30200
Cc1cc(C)cc(S(=O)(=O)c2c(C(=O)N[C@@H](C)C(=O)NCc3ccncn3)[nH]c3ccc(Cl)cc23)c1			0.6		0.6	2860	0.6		779		470	3140	14300		380
Cc1cc(C)cc(S(=O)(=O)c2c(C(=O)NCC(=O)NCc3ccco3)[nH]c3ccc(Cl)cc23)c1		>86	< 0.6	> 50000	0.6	538	60	> 83400	18500	>26477	145	461	586	>1600	1120
Cc1cc(C)cc(S(=O)(=O)c2c(C(=O)N[C@@H](C)C(=O)NCc3ccco3)[nH]c3ccc(Cl)cc23)c1			3.5		0.6	1120	0.6		1890		113	14200	9640		700
Cc1cc(C)cc(S(=O)(=O)c2c(C(=O)N[C@H](C)C(=O)N[C@@H](C)c3ccncc3)[nH]c3ccc(Cl)cc23)c1			668		1.9	3550	204		19300		1190	9510	8420		> 28500
Cc1cc(C#N)cc(C)c1Oc1nc(Nc2ccc(C#N)cc2)nc(N)c1Br [ETRAVIRINE]			18	> 23000	16.1		0.7		4.6				97		
Cc1cc(C)cc(S(=O)(=O)c2c(C(=O)N[C@@H](C)C(=O)N[C@@H](C)c3ccncc3)[nH]c3ccc(Cl)cc23)c1			0.6		0.6	2590	1.3		1280		430	440	860		612
Cc1cc(C)cc(S(=O)(=O)c2c(C(=O)N[C@@H](C)C(=O)N[C@H](C)c3ccncc3)[nH]c3ccc(Cl)cc23)c1			0.6		0.6	300	0.6		1260		610	1700	490		742
Cc1cc(C)cc(S(=O)(=O)c2c(C(=O)NCC(=O)NC(C)c3ccccc3F)[nH]c3ccc(Cl)cc23)c1 (racemic)	19	552	13	> 23000	0.6		387	> 38300	> 23000	>38345				6118	3670
Cc1cc(C)cc(S(=O)(=O)c2c(C(=O)N[C@H](C)C(=O)N[C@H](C)c3ccncc3)[nH]c3ccc(Cl)cc23)c1			1170		3.8	23700	1210		> 27000		410	5790	13800		> 27000
Cc1cc(C)cc(S(=O)(=O)c2c(C(=O)NCc3ccc4nc(N)[nH]c4c3)[nH]c3ccc(Cl)cc23)c1	132	30	79	5890	0.6	183	18	> 9810	> 5890	>9810	278	284	470		
Cc1cc(C)cc(S(=O)(=O)c2c(C(=O)NC(C)C(=O)NCCc3cccs3)[nH]c3ccc(Cl)cc23)c1 (racemic)	215	30	129	9500	0.6		18	52800	> 9800	>16336				>16336	> 9800
Cc1cc(C)cc(S(=O)(=O)c2c(C(=O)N[C@H](C)C(=O)NCc3ccncn3)[nH]c3ccc(Cl)cc23)c1			171		0.6	19900	76		> 24500		1800	3350			5740
Cc1cc(C)cc(S(=O)(=O)c2c(C(=O)NCC(=O)NC(C)c3ccccc3)[nH]c3ccc(Cl)cc23)c1 (racemic)	127	350	76	29400	0.6		210	> 49000	> 29400	>48978				2703	1620
Cc1cc(C)cc(S(=O)(=O)c2c(C(=O)NC(C)C(=O)NC(C)c3ccccc3F)[nH]c3ccc(Cl)cc23)c1 (racemic)	180	60	108	15200	0.6		36	> 25400	6470	10790				>25387	> 15200
Cc1cc(C)cc(S(=O)(=O)c2c(C(=O)NCc3cccc(N)c3)[nH]c3ccc(Cl)cc23)c1	1	1	0.7	> 53400	0.7	66	0.7	> 76300	86	123	41	64	35	34	24
Cc1cc(C)cc(S(=O)(=O)c2c(C(=O)NC(C)C(=O)NCCn3c(C)cnc3[N+](=O)[O-])[nH]c3ccc(Cl)cc23)c1 (racemic)	850	850	170	16000	0.2		170	94200	5280	26405				23850	4770
